Source: ChEMBL document CHEMBL3526127, “Absorption, elimination, and metabolism of CS-1036, a novel α-amylase inhibitor in rats and monkeys, and the relationship between gastrointestinal distribution and suppression of glucose absorption” (Drug Metab Dispos, 2013)
One block for each molecule: values may come before it.

Legend:
[1] = Volume of distribution at steady state in F344 rat at 1 mg/kg, iv administered as single dose by LC-MS/MS method; assay type: ADME, organism-based; parameters: dose 1 mg/kg, route intravenous; conditions: in vivo, read-out: Vdss
Summary of the method: (§1)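 Male F344 rats (146–185 g) and male cynomolgus monkeys (3.48–4.29 kg), n = 4 each, fasted overnight, received single iv or oral doses of 0.3, 1.0, 3.0 or 10.0 mg/kg. Monkeys had 2-week washouts between doses. Plasma was sampled to 48 h and assayed by LC-MS/MS with deuterated internal standard. Noncompartmental analysis: tmax observed; t1/2 by regression on ≥3 terminal log points; Vss = dose·AUMC/(AUC0–inf)²; Foral = oral/iv AUC0–inf at the same dose.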

[2] = Half life in cynomolgus monkey at 3 mg/kg, iv administered as single dose by LC-MS/MS method; assay type: ADME, organism-based, Macaca fascicularis; parameters: dose 3 mg/kg, route intravenous; conditions: in vivo; summary of the method: as §1
[3] = AUC (0 to infinity) in cynomolgus monkey at 3 mg/kg, po administered as single dose by LC-MS/MS method; assay type: ADME, organism-based, Macaca fascicularis; parameters: dose 3 mg/kg, route oral, time infinity; conditions: plasma
Summary of the method: (§2)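 Fasted male F344 rats (146–185 g) or male cynomolgus monkeys (3.48–4.29 kg), n = 4 per dose, given single iv or oral dose of 0.3, 1.0, 3.0 or 10.0 mg/kg; monkeys dosed with 2-week washouts. Blood sampled to 48 h; plasma stored frozen. LC-MS/MS with deuterated internal standard. Noncompartmental analysis: AUClast by trapezoidal rule; AUC0–inf = AUClast + Ctz/terminal rate constant; mean ± S.D.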

[4] = AUC (0 to infinity) in F344 rat at 3 mg/kg, po administered as single dose by LC-MS/MS method; assay type: ADME, organism-based; parameters: time infinity, dose 3 mg/kg, route oral; conditions: plasma; summary of the method: as §2
Alpha amylase = target: T1, Alpha amylase (Homo sapiens, UniProt P0DUB6); assay: Inhibition of pancreatic alpha amylase (unknown origin)
T1 sequence (P0DUB6 whole entry): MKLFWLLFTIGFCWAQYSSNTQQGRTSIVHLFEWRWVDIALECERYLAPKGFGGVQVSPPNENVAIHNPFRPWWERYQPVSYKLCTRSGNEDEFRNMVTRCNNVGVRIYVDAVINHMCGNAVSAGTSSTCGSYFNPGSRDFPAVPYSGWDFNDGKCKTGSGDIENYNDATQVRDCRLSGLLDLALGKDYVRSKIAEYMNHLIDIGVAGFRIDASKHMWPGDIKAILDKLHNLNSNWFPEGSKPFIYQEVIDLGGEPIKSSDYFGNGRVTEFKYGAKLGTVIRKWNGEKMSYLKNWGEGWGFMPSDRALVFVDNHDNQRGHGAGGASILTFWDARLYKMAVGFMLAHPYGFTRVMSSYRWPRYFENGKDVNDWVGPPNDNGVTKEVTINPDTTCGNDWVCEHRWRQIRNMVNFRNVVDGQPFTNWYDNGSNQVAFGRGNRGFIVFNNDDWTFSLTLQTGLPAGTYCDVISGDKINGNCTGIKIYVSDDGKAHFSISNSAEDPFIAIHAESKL

[5] = AUClast in cynomolgus monkey at 0.3 mg/kg, po administered as single dose by LC-MS/MS method; assay type: ADME, organism-based, Macaca fascicularis; parameters: dose 0.3 mg/kg, route oral, time 0 - last; conditions: plasma; summary of the method: as §2
[6] = Half life in F344 rat at 3 mg/kg, iv administered as single dose by LC-MS/MS method; assay type: ADME, organism-based; parameters: dose 3 mg/kg, route intravenous; conditions: in vivo; summary of the method: as §1
[7] = AUC (0 to infinity) in F344 rat at 10 mg/kg, iv administered as single dose by LC-MS/MS method; assay type: ADME, organism-based; parameters: time infinity, dose 10 mg/kg, route intravenous; conditions: plasma; summary of the method: as §2
[8] = Tmax in F344 rat at 1 mg/kg, po administered as single dose by LC-MS/MS method; assay type: ADME, organism-based; parameters: dose 1 mg/kg, route oral; conditions: in vivo; summary of the method: as §1
[9] = Volume of distribution at steady state in cynomolgus monkey at 10 mg/kg, iv administered as single dose by LC-MS/MS method; assay type: ADME, organism-based, Macaca fascicularis; parameters: dose 10 mg/kg, route intravenous; conditions: in vivo, read-out: Vdss; summary of the method: as §1
[10] = AUC (0 to infinity) in cynomolgus monkey at 1 mg/kg, iv administered as single dose by LC-MS/MS method; assay type: ADME, organism-based, Macaca fascicularis; parameters: time infinity, dose 1 mg/kg, route intravenous; conditions: plasma; summary of the method: as §2
[11] = Oral bioavailability in F344 rat at 3 mg/kg administered as single dose by LC-MS/MS method; assay type: ADME, organism-based; conditions: in vivo; summary of the method: as §1
[12] = Drug excretion in cynomolgus monkey feces at 3 mg/kg, po administered as single dose after 48 hrs by scintillation counting method; conditions: in vivo
[13] = Drug excretion in F344 rat feces at 1 mg/kg, po administered as single dose after 0 to 168 hrs by scintillation counting method; assay type: ADME, organism-based; parameters: dose 1 mg/kg, route oral; conditions: in vivo
Summary of the method: (§3)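 Fasted F344 rats (152–156 g iv via tail vein; 154–159 g oral; n = 4) received [14C]-labelled drug at 1 mg/kg (41.9 µCi/kg). Animals were kept in metabolic cages; urine and feces were collected to 168 h, and expired CO2 was trapped in 2-aminoethanol/2-methoxyethanol (1:1) to 48 h. Samples were counted by liquid scintillation (feces homogenized). Results are % of dose, mean ± S.D.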

[14] = Drug metabolism in rat kidney […] S9 fractions at 0.42 uCi/ml assessed as metabolite formation in presence of NADPH after 1 hr at 37 degC by LC-MS/MS method; assay type: ADME, subcellular; conditions: s9, 1 h
Cynomolgus monkey [15] = assay: Drug excretion in cynomolgus monkey assessed as drug level found during cage washing at 3 mg/kg, iv administered as single dose after 0 to 48 hrs by scintillation counting method; assay type: ADME, organism-based, Macaca fascicularis; parameters: dose 3 mg/kg, route intravenous; conditions: in vivo
Summary of the method: (§4)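 Fasted cynomolgus monkeys (n = 4) received [14C]-labelled drug at 3 mg/kg, iv via saphenous vein (191 µCi/kg) or orally by stomach catheter (156.5 µCi/kg). Urine, feces and water cage-wash were collected to 336 h. Samples were counted by liquid scintillation; feces were homogenized in 4-fold water. Results are % of dose, mean ± S.D.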

[16] = Drug excretion in F344 rat urine at 1 mg/kg, iv administered as single dose after 0 to 48 hrs by scintillation counting method; assay type: ADME, organism-based; parameters: dose 1 mg/kg, route intravenous; conditions: in vivo; summary of the method: as §3
Cynomolgus monkey [17] = assay: Total drug excretion in cynomolgus monkey at 3 mg/kg, po administered as single dose after 0 to 336 hrs by scintillation counting method; assay type: ADME, organism-based, Macaca fascicularis; parameters: dose 3 mg/kg, route oral; conditions: in vivo
Summary of the method: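 Fasted male cynomolgus monkeys (n = 4) were dosed with 14C-labelled drug at 3 mg/kg, iv via saphenous vein (191 µCi/kg) or orally by stomach catheter (156.5 µCi/kg). Urine, feces and cage-wash water were collected to 336 h. Radioactivity was measured by liquid scintillation counting, with feces homogenized in water, and expressed as % of dose.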

Ileum = assay: Drug distribution in F344 rat ileum at 1 mg/kg, po administered as single dose after 2 hrs by scintillation counting method; assay type: ADME, organism-based; parameters: dose 1 mg/kg, route oral; conditions: in vivo
Summary of the method: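 [14C]-labelled drug (1 mg/kg, 42.4 µCi/kg) was given orally to fasted F344 rats (148–168 g, n = 3). Contents of stomach, duodenum+jejunum, ileum and cecum were washed out with water at 0.5–8 h, homogenized, solubilized and counted by liquid scintillation. Results are % of dose, mean ± S.D.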

[18] = Drug excretion in cynomolgus monkey feces at 3 mg/kg, po administered as single dose after 0 to 48 hrs by scintillation counting method; assay type: ADME, organism-based, Macaca fascicularis; parameters: dose 3 mg/kg, route oral; conditions: in vivo; summary of the method: as §4
[19] = Drug excretion in F344 rat urine at 1 mg/kg, po administered as single dose after 0 to 48 hrs by scintillation counting method; assay type: ADME, organism-based; parameters: dose 1 mg/kg, route oral; conditions: in vivo; summary of the method: as §3
[20] = Drug metabolism in anaerobic culture broth of human feces assessed as 1,4-dideoxy-1,4-imino-D-arabinitol formation at 63.5 uCi/ml after 24 hrs at 35 degC by LC-MS/MS method; assay type: ADME, tissue-based

Vd [1]: 0.237 L/kg | half-life [2]: 1510 min | AUC(0-inf) [3]: 191 ng·h/mL | AUC(0-inf) [4]: 325 ng·h/mL | IC50 (Alpha amylase): 0.45 µM | AUC(0-t) [5]: 15 ng·h/mL | half-life [6]: 1420 min | AUC(0-inf) [7]: 53200 ng·h/mL | Tmax [8]: 25 min | Vd [9]: 0.217 L/kg | AUC(0-inf) [10]: 5890 ng·h/mL | bioavailability [11]: 1.73%
Compound: C[C@H]1O[C@@H](O[C@H]2[C@H](O)[C@@H](O)[C@@H](O[C@H]3[C@H](O)CN[C@@H]3CO)O[C@@H]2CO)[C@H](O)[C@@H](O)[C@@H]1O

Drug excretion [12]: 48.7% | Drug excretion [13]: 80.28% | Drug metabolism [14]: metabolite_not_detected | Drug excretion (Cynomolgus monkey [15]): 13.7% | Drug excretion [16]: 70.49% | Drug excretion (Cynomolgus monkey [17]): 95.15% | Drug uptake (Ileum): 33.9% | Drug excretion [18]: 78.5% | Drug excretion [19]: 13.34% | Drug metabolism [20]: metabolite_detected
Compound: C[C@H]1O[C@@H](O[C@H]2[C@H](O)[C@@H](O)[C@@H](O[14C@H]3[14C@H](O)[14CH2]N[14C@@H]3[14CH2]O)O[C@@H]2CO)[C@H](O)[C@@H](O)[C@@H]1O
